Source: ChEMBL document CHEMBL1135939, “Studies on the synthesis and opioid agonistic activities of mitragynine-related indole alkaloids: discovery of opioid agonists structurally different from other opioid ligands” (J Med Chem, 2002)
Active and inactive are the calls of the source. No cut-off for these calls is given here.

Legend:
Cavia porcellus [1] = species on record: Cavia porcellus; assay: Relative potency expressed as the percentage of the pD2 value against that of morphine; format: functional
Cavia porcellus [2] = species on record: Cavia porcellus; assay: % maximum inhibition is elicited when the response reaches plateau, calculated regarding electrically induced contraction in guinea pig ileum as 100% (P < 0.001); format: functional
Method in brief: (§1)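 Ileum from male Dunkin-Hartley guinea pigs (300–400 g) in bath at 37 °C bubbled with 95% O2/5% CO2. Tissue suitability checked with acetylcholine 3 μM. Transmural stimulation at 0.2 Hz, 0.3 ms, supramaximal voltage, isotonic recording. Cumulative concentration–response curves over 100 pM–30 μM. Twitch height measured before and after drug. Mean ± SEM from five to six animals.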

Cavia porcellus [3] = species on record: Cavia porcellus; assay: activity evaluated by its ability to inhibit the electrically induced twitch contraction in guinea pig ileum, which is reversed by naloxone (300 nM); format: functional; method in brief: as §1
Cavia porcellus [4] = species on record: Cavia porcellus; assay: Relative inhibitory activity expressed as the percentage of the maximum inhibition by the compound against that of morphine; format: functional
[5] = target: Kappa-type opioid receptor (Cavia porcellus, UniProt P41144); assay: Binding affinity using guinea pig brain membrane preparations, towards Opioid receptor kappa 1 using [3H]- U-69,593 as radioligand
[6] = tested on: Delta-type opioid receptor; assay: Relative affinity evaluated for Opioid receptor delta 1; settings: Cavia porcellus
Method in brief: (§2)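 From displacement Ki values in guinea pig brain membranes for μ ([3H]DAMGO), δ ([3H]DPDPE) and κ ([3H]U-69593) sites. Ka = 1/Ki. Relative affinity (%) = Ka for the subtype / (Kaμ + Kaδ + Kaκ).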

Mu-type opioid receptor = Mu-type opioid receptor (Cavia porcellus, UniProt P97266); assay: Binding affinity using guinea pig brain membrane preparations, towards Opioid receptor mu 1 using [3H]- DAMGO as radioligand
Method in brief: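 Guinea pig whole-brain (minus cerebellum) membranes in 50 mM Tris-HCl pH 7.4 with 1 nM radioligand. [3H]DPDPE incubated 2 h and [3H]DAMGO 1.5 h, both at 25 °C. Nonspecific binding defined with 1 μM naltrindole (DPDPE) or 1 μM DAMGO (DAMGO). GF/B filtration, scintillation counting. 6–9 inhibitor concentrations; Ki by Cheng–Prusoff, given as pKi. 3–5 curves, each in triplicate.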

[7] = target: Mu-type opioid receptor (Cavia porcellus) (UniProt P97266); assay: Relative affinity evaluated for Opioid receptor mu 1; method in brief: as §2
Cavia porcellus [8] = species on record: Cavia porcellus; assay: % maximum inhibition is elicited when the response reaches plateau, calculated regarding electrically induced contraction in guinea pig ileum as 100%; format: functional; method in brief: as §1
Cavia porcellus [9] = species on record: Cavia porcellus; assay: activity evaluated by its ability to inhibit the electrically induced twitch contraction in guinea pig ileum, which is reversed by naloxone (300 nM)(P < 0.001); format: functional; method in brief: as §1
Cavia porcellus [10] = species on record: Cavia porcellus; assay: % inhibition of twitch contraction at 0.1 uM in electrically stimulated guinea pig ileum preparation; format: functional; method in brief: as §1
Cavia porcellus [11] = species on record: Cavia porcellus; assay: Relative inhibitory activity expressed as the percentage of the maximum inhibition by the compound against that of morphine; non specific; format: functional
Cavia porcellus [12] = species on record: Cavia porcellus; assay: Relative potency expressed as the percentage of the pD2 value against that of morphine; non specific; format: functional
Cavia porcellus [13] = species on record: Cavia porcellus; assay: % maximum inhibition is elicited when the response reaches plateau, calculated regarding electrically induced contraction in guinea pig ileum as 100%; non specific; format: functional; method in brief: as §1
Cavia porcellus [14] = species on record: Cavia porcellus; assay: activity evaluated by its ability to inhibit the electrically induced twitch contraction in guinea pig ileum, which is reversed by naloxone (300 nM); non specific; format: functional; method in brief: as §1
Cavia porcellus [15] = species on record: Cavia porcellus; assay: % inhibition of twitch contraction in electrically stimulated guinea pig ileum preparation; format: functional; method in brief: as §1
Cavia porcellus [16] = species on record: Cavia porcellus; assay: activity evaluated by its ability to inhibit the electrically induced twitch contraction in guinea pig ileum, which is reversed by naloxone (300 nM)(P < 0.01); format: functional; method in brief: as §1
Cavia porcellus [17] = species on record: Cavia porcellus; assay: % maximum inhibition is elicited when the response reaches plateau, calculated regarding electrically induced contraction in guinea pig ileum as 100%(P < 0.01); format: functional; method in brief: as §1
Cavia porcellus [18] = species on record: Cavia porcellus; assay: % inhibition of twitch contraction at 3 uM in electrically stimulated guinea pig ileum preparation by; format: functional; method in brief: as §1
Cavia porcellus [19] = species on record: Cavia porcellus; assay: Relative inhibitory activity expressed as the percentage of the maximum inhibition by the compound against that of morphine; no effect; format: functional
Cavia porcellus [20] = species on record: Cavia porcellus; assay: activity evaluated by its ability to inhibit the electrically induced twitch contraction in guinea pig ileum, which is reversed by naloxone (300 nM); no effect; format: functional; method in brief: as §1
Cavia porcellus [21] = species on record: Cavia porcellus; assay: Relative potency expressed as the percentage of the pD2 value against that of morphine; no effect; format: functional
Cavia porcellus [22] = species on record: Cavia porcellus; assay: % maximum inhibition is elicited when the response reaches plateau, calculated regarding electrically induced contraction in guinea pig ileum as 100%; no effect; format: functional; method in brief: as §1
Cavia porcellus [23] = species on record: Cavia porcellus; assay: activity evaluated by its ability to inhibit the electrically induced twitch contraction in guinea pig ileum, which is reversed by naloxone (300 nM) (P < 0.001); format: functional; method in brief: as §1
Cavia porcellus [24] = species on record: Cavia porcellus; assay: Effect of Corynantheidine (10 uM) on twitch contraction inhibited by morphine (1 uM) in guinea pig (P<0.001); format: functional
Cavia porcellus [25] = species on record: Cavia porcellus; assay: Effect of Corynantheidine (1 uM) on twitch contraction inhibited by Verapamil (3 uM) in guinea pig; format: functional
Cavia porcellus [26] = species on record: Cavia porcellus; assay: Effect of Corynantheidine (1 uM) on twitch contraction inhibited by Atropine (0.1 uM) in guinea pig; format: functional
Cavia porcellus [27] = species on record: Cavia porcellus; assay: Effect of Corynantheidine (1 uM) on twitch contraction inhibited by morphine (1 uM) in guinea pig (P<0.05); format: functional
Cavia porcellus [28] = species on record: Cavia porcellus; assay: Effect of Corynantheidine (10 uM) on twitch contraction inhibited by Verapamil (3 uM) in guinea pig; format: functional
Cavia porcellus [29] = species on record: Cavia porcellus; assay: Effect of Corynantheidine (10 uM) on twitch contraction inhibited by Atropine (0.1 uM) in guinea pig; format: functional
Cavia porcellus [30] = species on record: Cavia porcellus; assay: % maximum inhibition is elicited when the response reaches plateau, calculated regarding electrically induced contraction in guinea pig ileum as 100% (P<0.001); format: functional; method in brief: as §1
Cavia porcellus [31] = species on record: Cavia porcellus; assay: % maximum inhibition is elicited when the response reaches plateau, calculated regarding electrically induced contraction in guinea pig ileum as 100%(P < 0.001); format: functional; method in brief: as §1

Sequence of Kappa-type opioid receptor (P41144 whole entry): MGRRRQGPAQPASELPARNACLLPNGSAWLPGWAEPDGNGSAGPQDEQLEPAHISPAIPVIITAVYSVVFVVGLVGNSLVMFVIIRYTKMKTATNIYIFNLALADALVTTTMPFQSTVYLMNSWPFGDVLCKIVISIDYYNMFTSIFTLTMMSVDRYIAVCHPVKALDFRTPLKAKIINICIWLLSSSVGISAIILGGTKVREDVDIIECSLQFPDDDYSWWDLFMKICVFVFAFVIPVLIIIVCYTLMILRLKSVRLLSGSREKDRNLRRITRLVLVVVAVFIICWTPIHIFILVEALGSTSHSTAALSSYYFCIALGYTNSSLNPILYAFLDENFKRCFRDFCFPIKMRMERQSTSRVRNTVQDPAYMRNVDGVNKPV
Sequence of Mu-type opioid receptor (P97266 whole entry): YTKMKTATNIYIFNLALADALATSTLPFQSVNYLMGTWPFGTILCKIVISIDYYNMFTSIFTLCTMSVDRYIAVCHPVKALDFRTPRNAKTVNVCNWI
Sequence of Mu-type opioid receptor (Cavia porcellus) (P97266 whole entry): as above

CC[C@@H]1CN2CCc3c([nH]c4cccc(OC(C)=O)c34)[C@@H]2C[C@@H]1/C(=C\OC)C(=O)OC
Relative potency (Cavia porcellus [1]): 2%
Inhibition (Cavia porcellus [2]): 33.2%
pD2 (Cavia porcellus [3]): 5.39
Inhibition (Cavia porcellus [4]): 38%

CC[C@@H]1CN2CCc3c([nH]c4cccc(O)c34)[C@@H]2C[C@@H]1/C(=C\OC)C(=O)OC
Ki [5]: 2950 nM
Relative potency (Cavia porcellus [1]): 41%
Inhibition (Cavia porcellus [2]): 49.4%
Relative affinity [6]: < 0.1%
Ki (Mu-type opioid receptor): 12 nM
Relative affinity [7]: 99.6%
pD2 (Cavia porcellus [3]): 6.78
Inhibition (Cavia porcellus [4]): 57%

CC[C@@H]1CN2CC3=C(O)C4C(OC)=CC=CC4N=C3[C@@H]2C[C@@H]1/C(=C\OC)C(=O)OC (stereo partly specified)
Relative potency (Cavia porcellus [1]): 34%
Inhibition (Cavia porcellus [8]): 74.1%
pD2 (Cavia porcellus [9]): 6.7
Inhibition (Cavia porcellus [4]): 85%

CN1[C@@H]2CC[C@H]1C[C@@H](OC(=O)C(CO)c1ccccc1)C2 (stereo partly specified) [ATROPINE]
Contraction (Cavia porcellus [10]): 3.9%

CCOc1cccc2[nH]c3c(c12)CCN1C[C@@H](CC)[C@@H](/C(=C\OC)C(=O)OC)C[C@@H]31
NS (Cavia porcellus [11]): non specific
NS (Cavia porcellus [12]): non specific
NS (Cavia porcellus [13]): non specific
NS (Cavia porcellus [14]): non specific

CN1CC[C@]23c4c5ccc(O)c4O[C@H]2[C@@H](O)C=C[C@H]3[C@H]1C5 [MORPHINE]
Contraction (Cavia porcellus [15]): 27.4%
Inhibition (Cavia porcellus [8]): 87.2%
Inhibition (Cavia porcellus [4]): 100%

CC[C@@H]1CN2CCc3c([nH]c4cccc(OC)c34)[C@@H]2C[C@@H]1/C(=C\OC)C(=O)OC
Ki [5]: 1100 nM
Relative potency (Cavia porcellus [1]): 26%
Inhibition (Cavia porcellus [8]): 83.1%
Relative affinity [6]: 10.7%
Ki (Mu-type opioid receptor): 7.24 nM
Relative affinity [7]: 88.7%
Inhibition (Cavia porcellus [4]): 95%
pD2 (Cavia porcellus [16]): 6.59

CC[C@@H]1CN2CC[C@@]3(OC(C)=O)C(=Nc4cccc(OC)c43)[C@@H]2C[C@@H]1/C(=C\OC)C(=O)OC
Relative potency (Cavia porcellus [1]): 21%
Inhibition (Cavia porcellus [2]): 13.4%
Inhibition (Cavia porcellus [4]): 15%
pD2 (Cavia porcellus [16]): 6.5

CC[C@@H]1CN2CC[C@@]3(OC)C(=Nc4cccc(OC)c43)[C@@H]2C[C@@H]1/C(=C\OC)C(=O)OC
Relative potency (Cavia porcellus [1]): 19%
Inhibition (Cavia porcellus [17]): 60.9%
pD2 (Cavia porcellus [9]): 6.45
Inhibition (Cavia porcellus [4]): 70%

COc1ccc(CCN(C)CCCC(C#N)(c2ccc(OC)c(OC)c2)C(C)C)cc1OC (stereo unspecified)
Contraction (Cavia porcellus [18]): 6.8%

CC[C@@H]1CN2CCc3c([nH]c4cccc(OCOC)c34)[C@@H]2C[C@@H]1/C(=C\OC)C(=O)OC
NE (Cavia porcellus [19]): inactive
NE (Cavia porcellus [20]): inactive
NE (Cavia porcellus [21]): inactive
NE (Cavia porcellus [22]): inactive

CC[C@@H]1CN2CC[C@@]3(O)C(=Nc4cccc(OC)c43)[C@@H]2C[C@@H]1/C(=C\OC)C(=O)OC
Ki [5]: 123 nM
Relative potency (Cavia porcellus [1]): 1071%
pD2 (Cavia porcellus [23]): 8.2
Inhibition (Cavia porcellus [8]): 86.3%
Relative affinity [6]: 6.6%
Ki (Mu-type opioid receptor): 13.5 nM
Relative affinity [7]: 83.3%
Inhibition (Cavia porcellus [4]): 99%

CC[C@@H]1CN2CCc3c([nH]c4ccccc34)[C@@H]2C[C@@H]1/C(=C\OC)C(=O)OC [CORYNANRHEIDINE]
Ki [5]: 2570 nM
Contraction (Cavia porcellus [24]): 109.2%
Contraction (Cavia porcellus [25]): 7%
Contraction (Cavia porcellus [26]): 5.7%
Contraction (Cavia porcellus [27]): 43%
Contraction (Cavia porcellus [28]): 13.2%
Relative affinity [6]: 1%
Contraction (Cavia porcellus [29]): 6.3%
Ki (Mu-type opioid receptor): 72.4 nM
Relative affinity [7]: 95.8%
Inhibition (Cavia porcellus [30]): -18.1%
Inhibition (Cavia porcellus [4]): -21%

CC[C@@H]1CN2CCc3c([nH]c4cccc(OC(C)C)c34)[C@@H]2C[C@@H]1/C(=C\OC)C(=O)OC
NS (Cavia porcellus [11]): non specific
NS (Cavia porcellus [12]): non specific
NS (Cavia porcellus [13]): non specific
NS (Cavia porcellus [14]): non specific

CC[C@@H]1C[N+]2([O-])CCc3c([nH]c4cccc(OC)c34)[C@@H]2C[C@@H]1/C(=C\OC)C(=O)OC (stereo partly specified)
Inhibition (Cavia porcellus [8]): -123.5%

CC[C@@H]1CN2CC[C@]3(Nc4cccc(OC)c4C3=O)[C@@H]2C[C@@H]1/C(=C\OC)C(=O)OC
Ki [5]: 79.4 nM
Relative potency (Cavia porcellus [1]): 3467%
pD2 (Cavia porcellus [23]): 8.71
Inhibition (Cavia porcellus [8]): 83.5%
Relative affinity [6]: 2.8%
Ki (Mu-type opioid receptor): 0.0871 nM
Relative affinity [7]: 97.1%
Inhibition (Cavia porcellus [4]): 96%

CCO[C@]12CCN3C[C@@H](CC)[C@@H](/C(=C\OC)C(=O)OC)C[C@H]3C1=Nc1cccc(OC)c12
Relative potency (Cavia porcellus [1]): 1%
pD2 (Cavia porcellus [9]): 5.29
Inhibition (Cavia porcellus [4]): 26%
Inhibition (Cavia porcellus [31]): 22.9%

CC[C@@H]1CN2CCc3c([nH]c4cccc(OC)c34)[C@H]2C[C@@H]1/C(=C/OC)C(=O)OC
Relative potency (Cavia porcellus [1]): 2%
Inhibition (Cavia porcellus [8]): 85.9%
pD2 (Cavia porcellus [9]): 5.4
Inhibition (Cavia porcellus [4]): 101%
